The values that follow come from ChEMBL document CHEMBL1811848 (Bioorg Med Chem Lett, 2011).

Usually AUC(0-inf) stands for the area under the concentration-time curve extrapolated to infinity. Usually ED50 stands for the dose at which the effect has come halfway, by size or by number of responders.

For data set [1], the system named is Rattus norvegicus. The experiment in a line: Toxicity in male Wistar rat assessed as testes to body weight ratio at 3 mg/kg, po measured after 28 days (reference value: 1.075 +/-1 0.106). It is filed as organism-based, Testis. On the set-up: dose 3 mg/kg, route oral. The note with it: in vivo, 672 h.
The test system of data set [2] is Mus musculus. The data set can be described thus: Hypolipidemic activity in db/db mouse assessed as reduction in triglyceride level at 0.03 mg/kg, po. On the set-up: scale not given: the % may be the effect or the level left. The format is functional.
Data set [3] concerns Mus musculus. The data set can be described thus: Hypolipidemic activity in Swiss albino mouse assessed as reduction in triglyceride level at 0.3 mg/kg, po. On the set-up: scale not given: the % may be the effect or the level left. It is filed as functional.
Data set [4] relates to Rattus norvegicus. The experiment in a line: Toxicity in female Wistar rat assessed as urea level at 3 mg/kg, po measured after 28 days (reference value: 33.05 +/- 2.02 mg/dl). Conditions: in vivo, 672 h. More on the design: dose 3 mg/kg, route oral. The format is organism-based.
Data set [5] relates to Rattus norvegicus. The data set can be described thus: Toxicity in female Wistar rat assessed as spleen to body weight ratio at 3 mg/kg, po measured after 28 days (reference value: 0.237 +/- 0.012). It is filed as organism-based. More on the design: dose 3 mg/kg, route oral. Conditions: in vivo, 672 h.
The test system of data set [6] is Rattus norvegicus. The data set can be described thus: Toxicity in male Wistar rat assessed as heart to body weight ratio at 3 mg/kg, po measured after 28 days (reference value: 0.383 +/- 0.012). The format is organism-based. On the set-up: dose 3 mg/kg, route oral. The note with it: in vivo, 672 h.
Data set [7] deals with Mus musculus. The data set can be described thus: Hypolipidemic activity in Swiss albino mouse assessed as reduction in triglyceride level at 0.01 mg/kg, po. More on the design: scale not given: the % may be the effect or the level left. The format is functional.
Data set [8] has as its system Rattus norvegicus. The experiment in a line: Toxicity in male Wistar rat assessed as brain to body weight ratio at 30 mg/kg, po measured after 28 days (reference value: 0.658 +/- 0.015). The note with it: in vivo, 672 h. It is filed as organism-based. More on the design: dose 30 mg/kg, route oral.
Data set [9] relates to Mus musculus. The experiment in a line: Hypolipidemic activity in Swiss albino mouse assessed as reduction in triglyceride level at 1 mg/kg, po. The format is functional. More on the design: scale not given: the % may be the effect or the level left.
Data set [10] relates to Rattus norvegicus. The data set can be described thus: Toxicity in female Wistar rat assessed as brain to body weight ratio at 30 mg/kg, po measured after 28 days (reference value: 0.970 +/- 0.023). Conditions: in vivo, 672 h. It is filed as organism-based. More on the design: dose 30 mg/kg, route oral.
Data set [11] concerns Rattus norvegicus. The experiment in a line: Toxicity in male Wistar rat assessed as albumin level at 30 mg/kg, po measured after 28 days (reference value: 3.66 +/- 0.10 g.dl). It is filed as organism-based. On the set-up: dose 30 mg/kg, route oral. The note with it: in vivo, 672 h.
The nature of data set [12]: AUC (0 to infinity) in fasting Wistar rat at 30 mg/kg, po. More on the design: time infinity, dose 30 mg/kg, route oral. It is filed as ADME, organism-based. The note with it: plasma. The essentials:
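Single oral dose of 30 mg/kg to fasted male Wistar rats. Pharmacokinetic parameters reported as mean ± SD, n = 3.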

In data set [13] the test system is Rattus norvegicus. The experiment in a line: Toxicity in female Wistar rat assessed as heart to body weight ratio at 30 mg/kg, po measured after 28 days (reference value: 0.403 +/- 0.010). It is filed as organism-based. The note with it: in vivo, 672 h. On the set-up: dose 30 mg/kg, route oral.
The subject of data set [14] is Rattus norvegicus. The experiment in a line: Toxicity in male Wistar rat assessed as kidney to body weight ratio at 3 mg/kg, po measured after 28 days (reference value: 0.745 +/- 0.012). The format is organism-based. More on the design: dose 3 mg/kg, route oral. Conditions: in vivo, 672 h.
For data set [15], the system named is Mus musculus. The experiment in a line: Antihyperglycemic activity in db/db mouse assessed as reduction in glucose level at 3 mg/kg/day, po administered for 6 days relative to control. It is filed as functional. More on the design: scale not given: the % may be the effect or the level left. In a few lines:
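Male db/db mice aged 6–8 weeks were dosed orally once daily for 6 days. Plasma glucose was then measured and expressed as % change versus vehicle-treated controls.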

Data set [16] relates to Mus musculus. The data set can be described thus: Antihyperglycemic activity in db/db mouse assessed as reduction in plasma glucose level at 0.03 mg/kg, po. The format is functional. More on the design: scale not given: the % may be the effect or the level left.
The subject of data set [17] is Rattus norvegicus. The experiment in a line: Toxicity in male Wistar rat assessed as Glucose level at 3 mg/kg, po measured after 28 days (reference value: 70 +/- 3.49 mg/dl). The format is organism-based. On the set-up: dose 3 mg/kg, route oral. The note with it: in vivo, 672 h.
Data set [18] is filed under the species Mus musculus. The data set can be described thus: Hypolipidemic activity in Swiss albino mouse assessed as reduction in triglyceride level. It is filed as functional.
Data set [19] concerns Rattus norvegicus. The data set can be described thus: Toxicity in female Wistar rat assessed as hemoglobin level at 3 mg/kg, po measured after 28 days (reference value: 11.90 +/- 0.19 g/dl). The format is organism-based. On the set-up: dose 3 mg/kg, route oral. The note with it: in vivo, 672 h.

With `CCO[C@@H](Cc1ccc(OCCc2nc(-c3ccc(C)s3)oc2C)cc1)C(=O)O`, the Ratio in the data set with Rattus norvegicus [1] was determined as 1.152; in the data set with Rattus norvegicus [5], 0.257; in the data set on Rattus norvegicus [6], 0.412; with Rattus norvegicus [8] it was 0.757; in the data set with Rattus norvegicus [10] it was 0.939; with Rattus norvegicus [13], 0.501. Further, in the data set with Rattus norvegicus [14], the Ratio worked out at 0.807. The Activity came to 25.9% in the data set on Mus musculus [2]; 80.8% in the data set on Mus musculus [3]; 29.19 mg/dL in the data set with Rattus norvegicus [4]; 61.9% with Mus musculus [7]; 82% with Mus musculus [9]; 4.12 g/dL in the data set on Rattus norvegicus [11]. The Activity with Mus musculus [15] came out at 72%; in the data set on Mus musculus [16], 52.1%; with Rattus norvegicus [17] it was 75.74 mg/dL; in the data set on Rattus norvegicus [19], 11.84 g/dL. Besides, the AUC(0-inf) in data set [12] turned out to be 456 µg·h/mL. Besides, the ED50 in the data set filed under Mus musculus [18] is 0.01 mg/kg.
